FN deposit inh = inhibitors of fibronectin matrix deposition, primary screen, AH1F cells, Alexa488-fibronectin fluorescence, plate reader | 350,000 compounds, 0.086% hits | AH1F fibroblasts, overnight | inhibition, % at 12.6 µM | AID 743247, 2014;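 active means mean inhibition across replicates of 30% or more, regardless of how many single replicates reach that level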;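 further: positive control wells lacked labelled fibronectin entirely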
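Assay system: AH1F fibroblasts / Quantity: 10000 cells per well / Medium: DMEM plus 2% serum, read in PBS / Reagent: labelled fibronectin 24 nM / Dosing: single dose, pinned / Times: 1 h cell attachment, overnight exposure to compound and label / Signal: fluorescence, ex 485 nm, em 525 nm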
CaV13 FRET inh = Disruptors of the CACNA1D IQ motif to Ca2+-dependent inactivation inhibitor domain association, primary screening, Förster resonance energy transfer in intact living …; HEK cells, CFP/YFP FRET ICDI-IQ, plate reader, 10 min; percent FRET-ratio fall versus neutral wells; inhibition, % at 12.3 µM; 340,000 compounds, 0.098% hits; AID 743397;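 active means mean replicate inhibition of at least 30% and at least 1% of replicates passing that level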;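 further: 0% = median of the neutral control wells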
NSD2 HMT inh = NSD2 histone methyltransferase inhibitors, primary screen, biochemical, AlphaScreen, single concentration, set 2; 310,000 compounds, 0.54% hits; Histone-lysine N-methyltransferase NSD2 (Homo sapiens), O96028; AID 743445, 2014; NSD2 peptide methylation, 120 min; inhibition, % at 12.5 µM; in the data active means inhibition above about 50%
Target sequence (O96028 whole entry, looked up): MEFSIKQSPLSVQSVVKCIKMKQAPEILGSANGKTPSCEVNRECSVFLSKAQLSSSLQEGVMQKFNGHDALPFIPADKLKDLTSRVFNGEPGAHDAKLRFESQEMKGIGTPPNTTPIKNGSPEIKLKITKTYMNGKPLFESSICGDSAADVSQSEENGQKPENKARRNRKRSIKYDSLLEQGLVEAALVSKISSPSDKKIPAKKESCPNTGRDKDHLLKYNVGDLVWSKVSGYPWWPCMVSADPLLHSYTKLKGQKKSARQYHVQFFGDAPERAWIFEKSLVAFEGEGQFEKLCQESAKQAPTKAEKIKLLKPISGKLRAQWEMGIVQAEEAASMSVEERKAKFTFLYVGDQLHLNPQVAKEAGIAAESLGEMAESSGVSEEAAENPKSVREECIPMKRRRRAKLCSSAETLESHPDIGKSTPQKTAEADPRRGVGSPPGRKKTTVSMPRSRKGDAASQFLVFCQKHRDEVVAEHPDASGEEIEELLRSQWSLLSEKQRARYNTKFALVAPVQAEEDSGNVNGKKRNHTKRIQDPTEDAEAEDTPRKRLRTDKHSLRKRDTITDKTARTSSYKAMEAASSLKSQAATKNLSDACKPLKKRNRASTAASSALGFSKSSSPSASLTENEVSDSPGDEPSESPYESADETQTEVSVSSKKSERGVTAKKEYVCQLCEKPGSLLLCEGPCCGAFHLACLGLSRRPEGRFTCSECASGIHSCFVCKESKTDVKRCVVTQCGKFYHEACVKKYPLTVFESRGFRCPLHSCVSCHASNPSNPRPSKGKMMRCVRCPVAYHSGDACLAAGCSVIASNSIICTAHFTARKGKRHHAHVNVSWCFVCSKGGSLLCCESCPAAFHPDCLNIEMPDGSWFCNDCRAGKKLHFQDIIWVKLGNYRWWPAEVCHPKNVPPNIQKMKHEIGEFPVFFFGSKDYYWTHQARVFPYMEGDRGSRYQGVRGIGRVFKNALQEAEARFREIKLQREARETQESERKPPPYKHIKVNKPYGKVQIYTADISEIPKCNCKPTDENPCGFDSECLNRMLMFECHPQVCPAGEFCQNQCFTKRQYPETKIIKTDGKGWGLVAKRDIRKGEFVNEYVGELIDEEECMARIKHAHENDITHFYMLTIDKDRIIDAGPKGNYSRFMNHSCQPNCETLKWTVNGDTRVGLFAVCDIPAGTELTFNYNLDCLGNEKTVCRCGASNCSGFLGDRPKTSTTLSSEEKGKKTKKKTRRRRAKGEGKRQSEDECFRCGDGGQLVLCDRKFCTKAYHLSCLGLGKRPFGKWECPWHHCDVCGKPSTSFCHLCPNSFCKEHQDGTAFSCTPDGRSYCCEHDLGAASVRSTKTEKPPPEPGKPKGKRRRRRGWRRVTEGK
GC-B act = human GC-B receptor activators, primary screen, HEK293 GC-B cells, cGMP TR-FRET, EC30 CNP. 370,000 compounds, 0.11% hits. 0% at EC30 CNP, 100% saturating CNP. Atrial natriuretic peptide receptor 2 (Homo sapiens), P20594. activation, % at 10 µM;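 active means activation at 10 µM reaching about 35% in either raw or pattern-adjusted values, limit read from the data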
NPR1 activator = GC-A stimulated cGMP production enhancers – HEK293 GC-A cells, cGMP TR-FRET, EC30 ANP, primary screen. 0% at EC30 ANP, 100% saturating ANP. activation, % at 10 µM. 370,000 compounds, 0.14% hits. AID 1671463, 2021; in the data active means activation above about 40%
Casp6 inh = human caspase-6 inhibitors, primary screen, biochemical, VEID-R110 fluorescence, single point, set 2; 350,000 compounds, 0.53% hits; purified caspase-6, Z-VEID-R110 cleavage fluorescence; inhibition, % at 12.5 µM; P55212;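 active means mean inhibition across replicates at least about 35%, with every replicate also reaching that limit, limit read from the data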;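 further: 0% = median of neutral control wells and 100% = no fluorescence left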
AlphaScreen art = AlphaScreen signal interference with preloaded methylated product, dose response, artefact control for NSD2 inhibitor project, biochemical, cherry-picked samples; shares compounds with NSD2 HMT inh; AlphaScreen artifact counterscreen, preloaded methylated H4 peptide; AC35, µM (doses to about 10 µM), without a hit: top-dose activity change, negative = signal loss; 1,500 compounds, 9.4% hits; call rule not given here
Starred values were filed as active, the others as inactive; . = not tested or not shown. The list is not random: actives were taken first. Their share in the collection is about 0.99%.

SMILES	FN deposit inh	CaV13 FRET inh	NSD2 HMT inh	GC-B act	NPR1 activator	Casp6 inh	AlphaScreen art
CCOC(=O)C1CCCN(S(=O)(=O)c2ccc(S(=O)(=O)N3CCCC3)cc2)C1 (stereo unspecified)	-13.0	-14.9	-4.7	3.1	-1.1	1.5	.
Cc1ccccc1S(=O)(=O)Nc1ccc2c(c1)C(=O)N(C)[C@@H]1CC[C@H](CC(=O)O)O[C@@H]1CO2	4.5	.	.	.	.	.	.
Cc1cc(NC(=O)COC(=O)c2cccc(S(=O)(=O)N3CCOCC3)c2)no1	4.9	.	108.1*	1.5	-1.2	.	-1.9%
CC(=O)N(C)C[C@H]1Oc2cc(C#Cc3ccccc3F)ccc2S(=O)(=O)N([C@H](C)CO)C[C@H]1C	-9.1	.	.	.	.	-1.3	.
CCCC[n+]1ccn(C2=C([O-])c3ccccc3C(=O)/C2=N\S(=O)(=O)c2ccccc2)c1	8.6	-4.2	31.1	4.4	-3.6	.	.
Oc1c(Br)cc(/C=N/n2c(-c3ccccc3)n[nH]c2=S)cc1Br	0.3	-1.7	5.1	1.9	-0.5	-0.3	.
CCCN1CCCCC(NC(=O)COCc2ccccc2)C1=O (stereo unspecified)	0.5	.	.	-3.1	5.1	0.4	.
O=[N+]([O-])c1ccc(-[n+]2nc(-c3ccccc3)nn2-c2ccccc2)cc1	10.3	-20.4	81.0*	-1.9	-0.9	6.6	0.914µM*
COc1ccc(C2C(C(=O)c3ccco3)=C(O)C(=O)N2CC2CCCO2)cc1OC (stereo unspecified)	4.4	-2.3	61.9*	-3.3	7.2	9.7	-5.8%
CC(=O)Nc1ccc(C(=O)OCC(=O)/C(C#N)=C(\C)N)cc1	8.3	-1.8	73.9*	-1.5	-2.6	1.7	-4.1%
O=C1C(=C(I)I)c2ccccc2-c2ccccc21	55.5*	-6.0	131.2*	4.7	6.5	23.6	-16.2%
CN1CCN(c2ccc(S(=O)(=O)N3CCOCC3)cc2NC(=O)COc2ccc(F)cc2Cl)CC1	0.7	-5.6	184.8*	10.0	3.9	-2.0	-0.8%
O=C(O)c1cccc(-n2cccc2/C=C2/NC(=O)N(c3ccc(Cl)cc3)C2=O)c1	-2.8	-4.4	140.7*	-1.5	-24.9	84.2*	2.15µM*
Cc1ccc(Oc2ncccc2N)c2c1CCC2	-3.0	-12.6	4.2	2.2	1.1	3.7	.
c1csc(-c2nn3c(Cn4cnc5ccccc54)nnc3s2)c1	.	.	0.2	-0.1	-13.4	.	.
Cc1cc2c(NC(=O)CC(C)(C)CC(=O)O)cccc2nn1	-4.2	-5.7	31.2	2.0	3.8	11.6	.
CCN(CC)CCCNC1=C(Cl)C(=O)c2ccccc2C1=O	-7.2	-3.9	112.0*	-0.1	-5.0	38.5*	-5.3%
N#Cc1ccc(-c2ccco2)nc1SCc1ccccc1	10.2	.	55.0*	1.8	-2.6	.	-0.6%
OC(COc1ccc2ccccc2c1Cl)CN1CCOCC1 (stereo unspecified)	.	-0.8	85.8*	1.2	2.4	.	-2.9%
C[C@@H]1CN([C@H](C)CO)C(=O)c2ccccc2-c2ccccc2CO[C@H]1CN(C)C(=O)Nc1cccc(F)c1	3.9	.	.	.	.	-2.0	.
Cn1c(=O)c2c(nc(CN3CCC(C(N)=O)CC3)n2Cc2ccccc2Cl)n(C)c1=O	4.6	-4.2	65.0*	-2.2	1.1	.	-4.8%
CC(C)[n+]1ccn(C2=C([O-])c3ccccc3C(=O)/C2=N\S(=O)(=O)c2ccccc2)c1	-0.9	-21.1	95.9*	-5.1	0.3	35.2*	3.6%
CNc1ccc(Br)cc(C(=O)/C=C/c2cccc(OC)c2OC)c1=O	.	-9.0	51.1*	-3.9	-1.5	.	-7.5%
COc1ccc(C2C(C(=O)/C=C/c3ccco3)=C(O)C(=O)N2CCN2CCOCC2)cc1OC (stereo unspecified)	-2.8	-20.0	71.7*	-5.5	2.0	-0.5	-1.1%
C[C@H]1CN([C@@H](C)CO)C(=O)Cc2cc(NS(=O)(=O)c3cn(C)cn3)ccc2O[C@H]1CN(C)C(=O)Nc1ccc2c(c1)OCO2	.	.	.	.	.	7.4	.
SMILES	FN deposit inh	CaV13 FRET inh	NSD2 HMT inh	GC-B act	NPR1 activator	Casp6 inh	AlphaScreen art
C=CCSc1nnc(-c2ccc(Cl)cc2Cl)o1	8.3	-4.6	68.4*	-1.7	19.9	.	10.9%
C/C(CC(=O)NCCCN1CCOCC1)=N\NC(=O)COc1ccc(Cl)cc1	.	0.7	65.2*	1.0	0.2	.	-7.0%
Cc1cccc(N=C2NC(=O)/C(=C/c3cccn3C)S2)c1C	-10.4	-15.0	16.8	-2.4	3.8	5.6	.
O/N=C1\CCC\C1=C/c1ccco1	.	-8.2	3.6	0.9	1.9	.	.
COCCOC(=O)C1=C(C)NC(C)=C(C(=O)OC(C)C)C1c1cccc([N+](=O)[O-])c1 (stereo unspecified)	-1.5	-5.1	74.6*	-9.7	-15.9	.	-3.2%
Cc1ccc(-c2ccc3c(c2)O[C@H](CN(C)C(=O)CN(C)C)[C@H](C)CN([C@@H](C)CO)S3(=O)=O)cc1	.	.	.	.	.	-1.7	.
COc1ccc(/C=N/Nc2nnc(C)n2N)cc1OC	-0.9	9.6	110.8*	-0.9	-1.0	22.1	-2.7%
Cc1noc(C)c1NC(=O)Nc1ccc2c(c1)C(=O)N([C@H](C)CO)C[C@H](C)[C@H](CN(C)C(=O)Nc1ccc3c(c1)OCO3)OCCCC[C@H](C)O2	-17.0	.	.	.	.	0.4	.
S=C(c1ccc(-c2cccc(Cl)c2)o1)N1CCCCC1	2.6	-2.5	7.1	10.8	7.0	-2.5	.
Cc1cc(Cl)ccc1OCCCC(=O)N1CCOCC1	8.1	-4.5	71.8*	-1.4	3.1	.	1.3%
COc1cc2[nH]c(Cl)c([N+](=O)[O-])c2cc1OC	1.5	-4.5	95.5*	4.7	-6.0	48.6*	-3.6%
CCCN(C)C[C@@H]1Oc2cc(C#CCOC)ccc2S(=O)(=O)N([C@@H](C)CO)C[C@@H]1C	4.0	.	.	.	.	2.2	.
COc1cc([C@@H]2OC[C@@H]3[C@H]2CO[C@@H]3c2ccc3c(c2)OCO3)ccc1O	-4.5	-6.5	.	1.2	0.3	3.2	.
C[C@H](CO)N1C[C@H](C)[C@@H](CN(C)Cc2ccc(Cl)c(Cl)c2)Oc2ccc(NS(=O)(=O)c3cn(C)cn3)cc2C1=O	.	.	.	.	.	6.6	.
CC1CCCCN1CCNC(=O)c1cc2c(-c3ccccc3F)nn(C)c2s1 (stereo unspecified)	-4.5	-5.6	.	1.3	-6.9	1.3	.
COc1ccccc1NC(=O)c1sc(NC(=O)c2ccco2)c(C#N)c1C	.	-9.7	-0.5	-1.8	3.3	5.1	.

High-throughput results: PubChem, several laboratories
